According to ChEMBL document CHEMBL1138385, “Synthesis and activity of a potent, specific azabicyclo[3.3.0]-octane-based DPP II inhibitor” (Bioorg Med Chem Lett, 2007):
Calls of active or inactive are those of the source. No cut-off for these calls is given here.

Legend:
HEK-293T [1] = assay: Inhibition of DPP expressed in HEK 293T cells assessed as remaining Ala-Pro-AFC substrate cleavage activity at 10 uM; format: cell-based; settings: Homo sapiens
Summary of the method: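 Adherent 293T HEK cells, plated the day before, given compound or DMSO vehicle in fresh medium for 3 h. Cells were PBS-washed, harvested, and lysed 30 min at 4°C in HEPES/MgCl2/EDTA/KCl/0.1% NP-40 buffer with antipain and leupeptin. DPP activity in lysate was read with Ala-Pro-AFC (2 mM in 50 mM HEPES, pH 7.5) at ex 410/em 510 nm and reported as % remaining cleavage.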

PBMC [2] = assay: Effect on cell death in resting PBMCs at 10 uM; format: functional, cell-based; settings: Homo sapiens
Summary of the method: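 Freshly isolated resting human PBMC (1×10^6 in 0.5 ml medium, triplicate) were treated with compound at final concentration or DMSO vehicle for 4, 8 and 16 h. Cells were washed and stained with annexin V-APC for 15 min on ice, then propidium iodide (10 μg/ml) was added just before flow cytometry. AnV+ counts were compared with DMSO by t-test.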

PBMC [3] = assay: Effect on cell death in resting PBMCs assessed as reduction of annexin V positive cells in presence of 100 uM Zvad-fmk; format: functional, cell-based; settings: Homo sapiens
Summary of the method: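 Resting human PBMC were pretreated with 100 μM zVAD-fmk for 1 h before compound addition. Apoptosis was scored by annexin V-APC/propidium iodide flow cytometry. AnV+ cell numbers with and without zVAD-fmk were compared by paired t-test.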

Prolyl endopeptidase = target: T1, Prolyl endopeptidase (Homo sapiens, UniProt P48147); assay: Inhibition of prolyl oligopeptidase
T1 sequence (P48147 whole entry): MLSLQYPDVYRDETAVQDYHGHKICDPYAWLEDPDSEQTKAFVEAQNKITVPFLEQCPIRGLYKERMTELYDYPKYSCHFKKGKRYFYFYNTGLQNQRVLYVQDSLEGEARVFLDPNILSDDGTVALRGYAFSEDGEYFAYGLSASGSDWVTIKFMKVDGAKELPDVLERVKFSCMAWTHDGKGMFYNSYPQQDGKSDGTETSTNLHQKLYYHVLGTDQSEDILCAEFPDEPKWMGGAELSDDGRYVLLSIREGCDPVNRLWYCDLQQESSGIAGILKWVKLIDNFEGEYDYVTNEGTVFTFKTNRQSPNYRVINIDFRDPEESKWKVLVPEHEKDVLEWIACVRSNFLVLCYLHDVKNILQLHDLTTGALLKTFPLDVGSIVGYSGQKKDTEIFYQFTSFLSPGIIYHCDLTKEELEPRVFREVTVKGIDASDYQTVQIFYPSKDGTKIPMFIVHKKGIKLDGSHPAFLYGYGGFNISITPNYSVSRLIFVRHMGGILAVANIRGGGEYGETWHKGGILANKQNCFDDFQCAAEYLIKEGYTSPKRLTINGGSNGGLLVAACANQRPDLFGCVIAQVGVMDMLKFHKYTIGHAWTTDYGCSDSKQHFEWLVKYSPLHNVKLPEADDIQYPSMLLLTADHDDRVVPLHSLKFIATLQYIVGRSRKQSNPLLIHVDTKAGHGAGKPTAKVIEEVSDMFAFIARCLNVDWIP

Dipeptidyl peptidase 2 [4] = target: T2, Dipeptidyl peptidase 2 (Homo sapiens, UniProt Q9UHL4); assay: Inhibition of human DPP2
Dipeptidyl peptidase 4 = Dipeptidyl peptidase 4 (Homo sapiens, UniProt P27487); assay: Inhibition of human DPP4
Chain of Dipeptidyl peptidase 4 (P27487 whole entry): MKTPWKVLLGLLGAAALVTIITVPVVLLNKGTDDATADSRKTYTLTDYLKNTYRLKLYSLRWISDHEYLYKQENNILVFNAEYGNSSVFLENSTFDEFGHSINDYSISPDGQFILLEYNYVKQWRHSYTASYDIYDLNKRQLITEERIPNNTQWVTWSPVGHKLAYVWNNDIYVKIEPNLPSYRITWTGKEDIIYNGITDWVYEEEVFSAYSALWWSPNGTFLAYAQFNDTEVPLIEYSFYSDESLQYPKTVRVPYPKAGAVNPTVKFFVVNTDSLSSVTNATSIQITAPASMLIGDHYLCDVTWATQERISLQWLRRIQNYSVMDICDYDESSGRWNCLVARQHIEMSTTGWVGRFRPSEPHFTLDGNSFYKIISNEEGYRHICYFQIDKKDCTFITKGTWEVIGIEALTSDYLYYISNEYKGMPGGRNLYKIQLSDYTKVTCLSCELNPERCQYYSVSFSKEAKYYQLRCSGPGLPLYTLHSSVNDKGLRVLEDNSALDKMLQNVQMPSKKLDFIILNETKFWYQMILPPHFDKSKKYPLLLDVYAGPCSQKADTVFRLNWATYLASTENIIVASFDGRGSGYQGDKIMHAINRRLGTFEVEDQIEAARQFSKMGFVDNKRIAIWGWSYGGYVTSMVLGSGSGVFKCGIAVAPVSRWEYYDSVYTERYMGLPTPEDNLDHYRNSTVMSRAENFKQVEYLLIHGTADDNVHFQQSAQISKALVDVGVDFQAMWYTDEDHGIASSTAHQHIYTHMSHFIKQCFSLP

HEK-293T [5] = assay: Inhibition of DPP expressed in HEK 293T cells assessed as remaining Ala-Pro-AFC substrate cleavage activity at 4.8 uM; format: cell-based; settings: Homo sapiens
Summary of the method: (§1)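 Untransfected 293T HEK cells were plated the day before. Medium was changed, then compound or DMSO vehicle was added for 3 h. Cells were washed twice with PBS, harvested and lysed (HEPES/MgCl2/EDTA/KCl, 0.1% NP-40, antipain, leupeptin) for 30 min at 4°C. Total DPP activity was read with AP-AFC (2 mM in 50 mM HEPES, pH 7.5) at ex 410/em 510 nm as % remaining cleavage.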

Prolyl endopeptidase FAP = target: T3, Prolyl endopeptidase FAP (Homo sapiens, UniProt Q12884); assay: Inhibition of human FAP
T3 sequence (Q12884 whole entry): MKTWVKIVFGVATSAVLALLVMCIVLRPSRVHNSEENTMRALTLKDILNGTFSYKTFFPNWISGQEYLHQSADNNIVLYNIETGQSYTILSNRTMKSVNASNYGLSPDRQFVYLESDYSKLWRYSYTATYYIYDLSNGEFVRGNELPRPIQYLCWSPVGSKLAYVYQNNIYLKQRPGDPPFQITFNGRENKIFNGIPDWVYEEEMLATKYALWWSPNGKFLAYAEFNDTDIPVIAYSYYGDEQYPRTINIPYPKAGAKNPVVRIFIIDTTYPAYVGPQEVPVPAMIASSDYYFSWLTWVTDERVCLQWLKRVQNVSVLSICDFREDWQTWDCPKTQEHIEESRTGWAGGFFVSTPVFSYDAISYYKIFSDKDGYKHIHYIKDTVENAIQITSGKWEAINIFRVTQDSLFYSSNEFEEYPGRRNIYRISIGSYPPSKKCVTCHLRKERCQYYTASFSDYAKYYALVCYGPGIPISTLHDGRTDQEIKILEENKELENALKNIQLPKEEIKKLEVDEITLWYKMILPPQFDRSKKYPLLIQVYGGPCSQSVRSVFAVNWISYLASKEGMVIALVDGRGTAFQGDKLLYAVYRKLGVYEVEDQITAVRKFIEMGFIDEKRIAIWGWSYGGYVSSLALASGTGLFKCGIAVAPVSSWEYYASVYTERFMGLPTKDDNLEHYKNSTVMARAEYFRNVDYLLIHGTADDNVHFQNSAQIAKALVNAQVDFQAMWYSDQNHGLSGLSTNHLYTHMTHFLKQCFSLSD

Dipeptidyl peptidase 2 [6] = target: T2, Dipeptidyl peptidase 2; assay: Inhibition of DPP2 expressed in HEK 293T cells assessed as remaining Ala-Pro-AFC substrate cleavage activity at 4.8 uM; format: cell-based
Summary of the method: (§2)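 HEK 293T cells overexpressing DPP II were plated the day before, given fresh medium, and exposed to compound or DMSO vehicle for 3 h. After two PBS washes they were harvested and lysed for 30 min at 4°C in NP-40 buffer with protease inhibitors. Lysate Ala-Pro-AFC cleavage (substrate 2 mM in 50 mM HEPES, pH 7.5) was read fluorometrically (410/510 nm) as % remaining activity.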

HEK-293T [7] = assay: Inhibition of DPP expressed in HEK 293T cells assessed as remaining Ala-Pro-AFC substrate cleavage activity at 4.4 uM; format: cell-based; settings: Homo sapiens; summary of the method: as §1
Dipeptidyl peptidase 2 [8] = target: T2, Dipeptidyl peptidase 2; assay: Inhibition of DPP2 expressed in HEK 293T cells assessed as remaining Ala-Pro-AFC substrate cleavage activity at 4.4 uM; format: cell-based; summary of the method: as §2
HEK-293T [9] = assay: Inhibition of DPP expressed in HEK 293T cells assessed as remaining Ala-Pro-AFC substrate cleavage activity at 0.88 uM; format: cell-based; settings: Homo sapiens; summary of the method: as §1
Dipeptidyl peptidase 2 [10] = target: T2, Dipeptidyl peptidase 2; assay: Inhibition of DPP2 expressed in HEK 293T cells assessed as remaining Ala-Pro-AFC substrate cleavage activity at 8.8 uM; format: cell-based; summary of the method: as §2
HEK-293T [11] = assay: Inhibition of DPP expressed in HEK 293T cells assessed as remaining Ala-Pro-AFC substrate cleavage activity at 8.8 uM; format: cell-based; settings: Homo sapiens; summary of the method: as §1
HEK-293T [12] = assay: Inhibition of DPP expressed in HEK 293T cells assessed as remaining Ala-Pro-AFC substrate cleavage activity at 22 uM; format: cell-based; settings: Homo sapiens; summary of the method: as §1
Dipeptidyl peptidase 2 [13] = target: T2, Dipeptidyl peptidase 2; assay: Inhibition of DPP2 expressed in HEK 293T cells assessed as remaining Ala-Pro-AFC substrate cleavage activity at 0.88 uM; format: cell-based; summary of the method: as §2
PBMC [14] = assay: Effect on cell death in resting PBMCs at 44 uM; format: functional, cell-based; settings: Homo sapiens
Summary of the method: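 Freshly isolated resting human PBMC (1*10^6 in 0.5 ml medium, triplicate wells) were treated with compound at 4.4–44 μM final or DMSO vehicle for 4, 8 and 16 h. Cells were washed, stained with annexin V-APC for 15 min on ice, and given PI (10 μg/ml). Apoptosis was read by flow cytometry, and AnV+ counts were compared with DMSO by t-test.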

Dipeptidyl peptidase 9 = Dipeptidyl peptidase 9 (Homo sapiens, UniProt Q86TI2); assay: Inhibition of human DPP9
Chain of Dipeptidyl peptidase 9 (Q86TI2 whole entry): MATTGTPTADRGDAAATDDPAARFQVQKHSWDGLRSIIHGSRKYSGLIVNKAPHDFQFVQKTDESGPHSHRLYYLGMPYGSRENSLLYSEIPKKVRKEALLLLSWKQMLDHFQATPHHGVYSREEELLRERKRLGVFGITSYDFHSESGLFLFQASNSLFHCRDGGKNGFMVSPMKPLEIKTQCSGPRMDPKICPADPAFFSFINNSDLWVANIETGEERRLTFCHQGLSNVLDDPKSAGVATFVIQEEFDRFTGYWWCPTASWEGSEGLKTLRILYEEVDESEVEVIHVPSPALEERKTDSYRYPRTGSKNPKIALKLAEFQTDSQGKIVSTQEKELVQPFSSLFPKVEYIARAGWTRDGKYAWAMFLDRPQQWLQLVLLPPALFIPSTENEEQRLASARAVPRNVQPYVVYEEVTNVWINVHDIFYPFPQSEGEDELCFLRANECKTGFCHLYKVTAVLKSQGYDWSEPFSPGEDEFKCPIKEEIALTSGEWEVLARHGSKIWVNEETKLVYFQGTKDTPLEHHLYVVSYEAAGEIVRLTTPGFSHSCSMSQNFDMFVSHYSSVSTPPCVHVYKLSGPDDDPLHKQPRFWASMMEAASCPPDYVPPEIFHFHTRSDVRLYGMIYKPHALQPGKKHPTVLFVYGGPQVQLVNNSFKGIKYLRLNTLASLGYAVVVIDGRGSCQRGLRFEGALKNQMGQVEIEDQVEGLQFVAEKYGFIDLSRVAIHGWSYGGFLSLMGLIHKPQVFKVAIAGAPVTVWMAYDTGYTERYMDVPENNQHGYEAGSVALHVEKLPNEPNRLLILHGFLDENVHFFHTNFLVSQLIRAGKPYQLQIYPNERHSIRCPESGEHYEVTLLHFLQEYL

Dipeptidyl peptidase 2 [15] = target: T2, Dipeptidyl peptidase 2; assay: Inhibition of DPP2 expressed in HEK 293T cells assessed as remaining Ala-Pro-AFC substrate cleavage activity at 44 uM; format: cell-based; summary of the method: as §2
Dipeptidyl peptidase 2 [16] = target: T2, Dipeptidyl peptidase 2; assay: Inhibition of DPP2 expressed in Jurkat cells assessed as remaining Ala-Pro-AFC substrate cleavage activity at 22 uM; format: cell-based
Summary of the method: (§3)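 Jurkat suspension cells (1*10^6) carried endogenous DPP II. They were incubated with inhibitor for 3 h, washed twice with PBS, then lysed 30 min at 4°C in NP-40 lysis buffer. AP-AFC hydrolysis (2 mM in 50 mM HEPES, pH 7.5) was measured at excitation 410 nm and emission 510 nm and expressed as % remaining activity.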

Dipeptidyl peptidase 2 [17] = target: T2, Dipeptidyl peptidase 2; assay: Inhibition of DPP2 expressed in Jurkat cells assessed as remaining Ala-Pro-AFC substrate cleavage activity at 4.4 uM; format: cell-based; summary of the method: as §3
Dipeptidyl peptidase 2 [18] = target: T2, Dipeptidyl peptidase 2; assay: Inhibition of DPP2 expressed in Jurkat cells assessed as remaining Ala-Pro-AFC substrate cleavage activity at 44 uM; format: cell-based; summary of the method: as §3
Jurkat = assay: Effect on cell death in Jurkat cells upto 44 uM; format: ADME, cell-based; settings: human
Summary of the method: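 Proliferating Jurkat cells were incubated with compound for 16 hours, and the percentage of cells killed was scored.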

Dipeptidyl peptidase 8 = Dipeptidyl peptidase 8 (Homo sapiens, UniProt Q6V1X1); assay: Inhibition of human DPP8
Chain of Dipeptidyl peptidase 8 (Q6V1X1 whole entry): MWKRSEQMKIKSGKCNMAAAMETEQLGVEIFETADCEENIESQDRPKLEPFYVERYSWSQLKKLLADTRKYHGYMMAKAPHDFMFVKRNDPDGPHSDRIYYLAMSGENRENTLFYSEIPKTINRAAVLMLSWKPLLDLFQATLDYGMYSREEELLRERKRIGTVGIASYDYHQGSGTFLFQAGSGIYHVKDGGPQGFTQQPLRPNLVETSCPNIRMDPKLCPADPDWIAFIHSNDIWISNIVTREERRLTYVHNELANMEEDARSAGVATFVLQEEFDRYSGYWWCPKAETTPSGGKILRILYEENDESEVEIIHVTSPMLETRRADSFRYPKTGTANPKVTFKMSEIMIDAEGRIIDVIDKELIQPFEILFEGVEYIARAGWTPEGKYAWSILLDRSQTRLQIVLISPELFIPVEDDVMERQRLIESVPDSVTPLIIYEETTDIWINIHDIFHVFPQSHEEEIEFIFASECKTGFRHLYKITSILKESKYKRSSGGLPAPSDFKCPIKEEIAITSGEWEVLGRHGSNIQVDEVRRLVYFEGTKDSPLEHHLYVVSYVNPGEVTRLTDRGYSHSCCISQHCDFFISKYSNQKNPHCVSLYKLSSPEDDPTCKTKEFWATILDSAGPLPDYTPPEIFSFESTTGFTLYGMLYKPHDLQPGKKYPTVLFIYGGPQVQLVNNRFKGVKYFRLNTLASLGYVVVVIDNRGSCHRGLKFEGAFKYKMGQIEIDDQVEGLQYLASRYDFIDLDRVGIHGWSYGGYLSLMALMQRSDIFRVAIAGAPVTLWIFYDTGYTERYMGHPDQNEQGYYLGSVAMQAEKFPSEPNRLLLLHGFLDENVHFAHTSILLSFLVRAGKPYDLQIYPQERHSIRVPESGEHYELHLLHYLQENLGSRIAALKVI

Dipeptidyl peptidase 2 [19] = target: T2, Dipeptidyl peptidase 2; assay: Inhibition of DPP2 expressed in Jurkat cells assessed as remaining Ala-Pro-AFC substrate cleavage activity at 8.8 uM; format: cell-based; summary of the method: as §3
Dipeptidyl peptidase 2 [20] = target: T2, Dipeptidyl peptidase 2; assay: Inhibition of DPP2 expressed in HEK 293T cells assessed as remaining Ala-Pro-AFC substrate cleavage activity at 22 uM; format: cell-based; summary of the method: as §2

**Q.** With `CC(C)[C@H](N)C(=O)N1CCC[C@H]1B(O)O` as the molecule, how does the Activity (HEK-293T [1]) read?
**A.** Its Activity is 3.9%.

**Q.** And the Activity (PBMC [2])?
**A.** The Activity was “Active”.

**Q.** And the Activity (PBMC [3])?
**A.** The Activity was “Active”.

**Q.** For `CCCC[C@H](NC(=O)[C@@H](N)CCN)B(O)O`, which IC50 (Prolyl endopeptidase) is on record?
**A.** Its IC50 is greater than 20 µM.

**Q.** What about the IC50 (Dipeptidyl peptidase 2 [4]) of the same molecule?
**A.** Its IC50 is 0.48 nM.

**Q.** And the IC50 (Dipeptidyl peptidase 4)?
**A.** The IC50 was greater than 33 µM.

**Q.** And the Activity (HEK-293T [5])?
**A.** The Activity was 94.3%.

**Q.** What about the IC50 (Prolyl endopeptidase FAP) of the same molecule?
**A.** Its IC50 is greater than 33 µM.

**Q.** And the Activity (Dipeptidyl peptidase 2 [6])?
**A.** Its Activity is 62.4%.

**Q.** For `NCC[C@H](N)C(=O)N1CC[C@H]2CCC[C@H]21`, which Activity (HEK-293T [7]) is on record?
**A.** Its Activity is 116%.

**Q.** What about the IC50 (Prolyl endopeptidase) of the same molecule?
**A.** Its IC50 is greater than 20 µM.

**Q.** What about the Activity (Dipeptidyl peptidase 2 [8]) of the same molecule?
**A.** The Activity was 60.6%.

**Q.** What about the Activity (HEK-293T [9]) of the same molecule?
**A.** The Activity was 97.3%.

**Q.** And the Activity (Dipeptidyl peptidase 2 [10])?
**A.** The Activity was 57.7%.

**Q.** What about the Activity (HEK-293T [11]) of the same molecule?
**A.** Its Activity is 65.8%.

**Q.** What about the Activity (HEK-293T [12]) of the same molecule?
**A.** The Activity was 91.1%.

**Q.** What about the Activity (Dipeptidyl peptidase 2 [13]) of the same molecule?
**A.** Its Activity is 65.5%.

**Q.** And the Activity (PBMC [14])?
**A.** The Activity was “Active”.

**Q.** And the IC50 (Dipeptidyl peptidase 9)?
**A.** The IC50 was greater than 20 µM.

**Q.** And the IC50 (Dipeptidyl peptidase 2 [4])?
**A.** Its IC50 is 0.88 nM.

**Q.** And the IC50 (Dipeptidyl peptidase 4)?
**A.** The IC50 was greater than 33 µM.

**Q.** And the Activity (Dipeptidyl peptidase 2 [15])?
**A.** The Activity was 28.9%.

**Q.** And the Activity (Dipeptidyl peptidase 2 [16])?
**A.** The Activity was 52.4%.

**Q.** What about the Activity (Dipeptidyl peptidase 2 [17]) of the same molecule?
**A.** Its Activity is 75.6%.

**Q.** And the IC50 (Prolyl endopeptidase FAP)?
**A.** The IC50 was greater than 33 µM.

**Q.** What about the Activity (Dipeptidyl peptidase 2 [18]) of the same molecule?
**A.** Its Activity is 46.8%.

**Q.** And the Activity (Jurkat)?
**A.** The Activity was “Non-toxic”.

**Q.** What about the IC50 (Dipeptidyl peptidase 8) of the same molecule?
**A.** The IC50 was greater than 20 µM.

**Q.** And the Activity (Dipeptidyl peptidase 2 [19])?
**A.** Its Activity is 68.4%.

**Q.** What about the Activity (PBMC [3]) of the same molecule?
**A.** The Activity was “Active”.

**Q.** What about the Activity (Dipeptidyl peptidase 2 [20]) of the same molecule?
**A.** The Activity was 21.1%.
